# Measured values reported in PMC7340344 (Journal of medicinal chemistry, 2020).
# Where a name gives a salt, the structure may show the parent alone.
# Key:
# LSD1 = LSD1 (Homo sapiens, UniProt O60341); experiment: Inhibition of LSD1; format: biochemical
# PCAF = PCAF (Homo sapiens, UniProt Q92831); experiment: Inhibition of PCAF; format: biochemical
# Myst3 = Myst3 (Homo sapiens, UniProt Q92794); experiment: Inhibition of Myst3; format: biochemical
# p300 HAT = target: T1, p300 HAT (Homo sapiens, UniProt Q09472); experiment: Steady-state enzyme kinetics, mode of inhibition; format: biochemical
# T1 sequence (Q09472 1195-1673): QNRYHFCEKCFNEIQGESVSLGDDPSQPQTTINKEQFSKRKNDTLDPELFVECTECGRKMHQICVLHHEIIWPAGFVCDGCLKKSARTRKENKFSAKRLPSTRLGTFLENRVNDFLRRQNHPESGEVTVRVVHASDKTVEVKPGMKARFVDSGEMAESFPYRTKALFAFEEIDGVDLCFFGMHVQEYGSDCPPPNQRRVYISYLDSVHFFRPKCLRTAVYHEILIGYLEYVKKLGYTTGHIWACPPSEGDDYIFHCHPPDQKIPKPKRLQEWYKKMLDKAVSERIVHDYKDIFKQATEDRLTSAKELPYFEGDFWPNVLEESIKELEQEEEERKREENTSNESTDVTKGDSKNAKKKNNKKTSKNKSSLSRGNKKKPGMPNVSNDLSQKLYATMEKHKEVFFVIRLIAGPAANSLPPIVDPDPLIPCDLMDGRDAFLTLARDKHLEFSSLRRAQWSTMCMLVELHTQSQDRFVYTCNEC
# Outline: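 Radiometric filter-binding assay with recombinant human GST-p300 HAT domain (residues 1195-1673) expressed in E. coli, at 10 nM. Enzyme was preincubated with test compound for 10 min at 25 °C in 50 mM phosphate, pH 7.0, with 0.01% Brij-35. Histone H3 (1-21) peptide and 3H-Ac-CoA/Ac-CoA started the reaction, with Ac-CoA or peptide concentration varied. After 30 min at 25 °C, formic acid stopped it; peptide was captured on P81 paper, washed with NaHCO3 and scintillation-counted.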
# Kasumi-1 leukemia cells = experiment: Western blot of cellular histone acetylation; format: cell-based; conditions: Kasumi-1 cells, 12h, 5 and 10 μM
# Outline: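 Kasumi-1 cells (10^6/well) were exposed to test compound at 0, 5 and 10 μM for 12 h. Total histones were extracted by kit, and 2 μg per lane were separated by SDS-PAGE and transferred to PVDF. Blots were probed with antibodies to H3K9Ac, H3K18Ac, H3K27Ac and total H3, then with an anti-rabbit IgG secondary.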
# MCF-7 = experiment: Cell growth inhibition, MCF-7; format: cell-based; conditions: Homo sapiens, MCF7, read-out: Antiproliferative activity EC50 (μM), MCF-7
# [1] = tested on: ER+ breast cancer MCF-7 cells; experiment: RNA sequencing and gene set enrichment analysis; format: cell-based, human; conditions: MCF-7, 6 μM, 48 hours, with estradiol 10 nM; p < 0.001
# Outline: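 MCF-7 cells were starved for 7 days in phenol red-free DMEM with 10% charcoal-treated FBS. They were then given test compound (6 μM) or DMSO, with or without estradiol (10 nM), for 48 h. Total RNA was sequenced as stranded, rRNA-depleted libraries (HiSeq 2500, paired-end) and mapped to hg38. FPKM values were quantile-normalized and analysed by GSEA against MSigDB and the siRNA p300-knockdown signature (GSE31873, C4–2B cells).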
# HAT domain of human p300 = target: T2, HAT domain of human p300 (Homo sapiens, UniProt Q09472); experiment: Inhibition of p300-HAT; format: biochemical; conditions: for inhibitory activity against p300 HAT (in words): tested up to 10 μM; for activity reduction as compared to 12: ratio of p300 HAT IC50 to that of compound 12
# T2 sequence (Q09472 1195-1673): T1 sequence (Q09472 1195-1673)
# p300 HAT and histone H4 = target: T3, p300 HAT and histone H4 (Homo sapiens, UniProt Q09472); experiment: Alpha assay, binding between p300 HAT and histone H4 peptide
# T3 sequence (Q09472 1287-1663 limits assumed): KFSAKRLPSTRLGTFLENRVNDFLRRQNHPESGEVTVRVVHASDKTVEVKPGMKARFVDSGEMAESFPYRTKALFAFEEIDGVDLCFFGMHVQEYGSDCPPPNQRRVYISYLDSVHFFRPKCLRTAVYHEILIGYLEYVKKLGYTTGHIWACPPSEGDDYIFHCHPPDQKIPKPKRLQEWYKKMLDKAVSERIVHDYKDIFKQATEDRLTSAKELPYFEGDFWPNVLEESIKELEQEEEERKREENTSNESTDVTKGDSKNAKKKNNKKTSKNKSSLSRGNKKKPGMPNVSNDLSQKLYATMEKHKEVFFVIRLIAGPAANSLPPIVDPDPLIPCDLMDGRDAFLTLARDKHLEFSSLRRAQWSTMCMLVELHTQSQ
# p300/CBP HAT = conditions: cited from earlier work
# Sequence of Myst3 (Q92794 whole entry): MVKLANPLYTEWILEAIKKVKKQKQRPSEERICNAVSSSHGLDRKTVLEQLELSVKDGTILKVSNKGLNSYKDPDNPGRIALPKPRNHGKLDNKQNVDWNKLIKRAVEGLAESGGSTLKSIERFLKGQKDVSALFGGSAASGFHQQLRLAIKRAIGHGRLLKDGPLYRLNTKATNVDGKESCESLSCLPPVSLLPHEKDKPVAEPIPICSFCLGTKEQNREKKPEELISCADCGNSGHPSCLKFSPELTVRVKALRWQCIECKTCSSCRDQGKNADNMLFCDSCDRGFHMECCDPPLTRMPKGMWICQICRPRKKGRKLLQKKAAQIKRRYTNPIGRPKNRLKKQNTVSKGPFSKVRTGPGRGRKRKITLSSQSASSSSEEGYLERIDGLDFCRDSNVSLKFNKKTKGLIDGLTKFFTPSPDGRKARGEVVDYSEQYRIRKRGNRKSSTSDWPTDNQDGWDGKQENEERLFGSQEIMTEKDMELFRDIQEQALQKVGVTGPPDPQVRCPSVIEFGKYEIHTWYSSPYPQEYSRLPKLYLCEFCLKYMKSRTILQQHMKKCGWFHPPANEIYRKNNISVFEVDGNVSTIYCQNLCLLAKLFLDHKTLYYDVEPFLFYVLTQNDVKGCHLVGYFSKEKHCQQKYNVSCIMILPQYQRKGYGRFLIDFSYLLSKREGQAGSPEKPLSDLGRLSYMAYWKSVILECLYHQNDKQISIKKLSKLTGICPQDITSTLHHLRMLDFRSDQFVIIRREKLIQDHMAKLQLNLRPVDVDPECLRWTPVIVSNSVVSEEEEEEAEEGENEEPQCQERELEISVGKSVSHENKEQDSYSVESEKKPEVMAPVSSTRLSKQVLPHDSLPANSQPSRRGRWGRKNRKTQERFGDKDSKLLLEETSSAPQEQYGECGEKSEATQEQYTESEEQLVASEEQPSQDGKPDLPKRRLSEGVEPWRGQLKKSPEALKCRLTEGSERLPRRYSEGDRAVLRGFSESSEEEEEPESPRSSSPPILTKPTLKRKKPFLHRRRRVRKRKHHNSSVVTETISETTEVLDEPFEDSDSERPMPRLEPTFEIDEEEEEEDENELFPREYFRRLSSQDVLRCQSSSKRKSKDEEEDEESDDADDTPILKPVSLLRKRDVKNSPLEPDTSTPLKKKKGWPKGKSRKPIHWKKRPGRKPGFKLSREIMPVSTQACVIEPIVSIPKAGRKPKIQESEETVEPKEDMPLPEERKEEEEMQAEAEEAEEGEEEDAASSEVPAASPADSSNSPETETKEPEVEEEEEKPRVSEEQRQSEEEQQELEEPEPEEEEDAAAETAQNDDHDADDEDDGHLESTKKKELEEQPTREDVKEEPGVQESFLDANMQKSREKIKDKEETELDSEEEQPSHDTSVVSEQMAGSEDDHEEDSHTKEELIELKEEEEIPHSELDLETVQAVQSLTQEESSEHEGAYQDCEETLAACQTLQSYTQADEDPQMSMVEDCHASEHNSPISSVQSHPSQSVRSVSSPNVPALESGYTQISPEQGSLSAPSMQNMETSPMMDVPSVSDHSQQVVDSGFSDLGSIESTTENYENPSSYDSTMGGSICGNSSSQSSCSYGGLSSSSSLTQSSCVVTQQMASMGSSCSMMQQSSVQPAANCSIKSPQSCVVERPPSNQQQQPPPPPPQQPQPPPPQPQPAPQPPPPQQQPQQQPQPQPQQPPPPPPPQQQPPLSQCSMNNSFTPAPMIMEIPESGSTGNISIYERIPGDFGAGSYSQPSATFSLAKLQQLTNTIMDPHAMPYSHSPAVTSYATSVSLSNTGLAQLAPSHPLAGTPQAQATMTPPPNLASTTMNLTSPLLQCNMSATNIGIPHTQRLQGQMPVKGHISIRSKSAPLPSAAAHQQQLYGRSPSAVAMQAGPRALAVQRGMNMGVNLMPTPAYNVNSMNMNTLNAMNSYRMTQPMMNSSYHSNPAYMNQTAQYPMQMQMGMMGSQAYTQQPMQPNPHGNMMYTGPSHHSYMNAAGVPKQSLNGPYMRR
# Sequence of PCAF (Q92831 whole entry): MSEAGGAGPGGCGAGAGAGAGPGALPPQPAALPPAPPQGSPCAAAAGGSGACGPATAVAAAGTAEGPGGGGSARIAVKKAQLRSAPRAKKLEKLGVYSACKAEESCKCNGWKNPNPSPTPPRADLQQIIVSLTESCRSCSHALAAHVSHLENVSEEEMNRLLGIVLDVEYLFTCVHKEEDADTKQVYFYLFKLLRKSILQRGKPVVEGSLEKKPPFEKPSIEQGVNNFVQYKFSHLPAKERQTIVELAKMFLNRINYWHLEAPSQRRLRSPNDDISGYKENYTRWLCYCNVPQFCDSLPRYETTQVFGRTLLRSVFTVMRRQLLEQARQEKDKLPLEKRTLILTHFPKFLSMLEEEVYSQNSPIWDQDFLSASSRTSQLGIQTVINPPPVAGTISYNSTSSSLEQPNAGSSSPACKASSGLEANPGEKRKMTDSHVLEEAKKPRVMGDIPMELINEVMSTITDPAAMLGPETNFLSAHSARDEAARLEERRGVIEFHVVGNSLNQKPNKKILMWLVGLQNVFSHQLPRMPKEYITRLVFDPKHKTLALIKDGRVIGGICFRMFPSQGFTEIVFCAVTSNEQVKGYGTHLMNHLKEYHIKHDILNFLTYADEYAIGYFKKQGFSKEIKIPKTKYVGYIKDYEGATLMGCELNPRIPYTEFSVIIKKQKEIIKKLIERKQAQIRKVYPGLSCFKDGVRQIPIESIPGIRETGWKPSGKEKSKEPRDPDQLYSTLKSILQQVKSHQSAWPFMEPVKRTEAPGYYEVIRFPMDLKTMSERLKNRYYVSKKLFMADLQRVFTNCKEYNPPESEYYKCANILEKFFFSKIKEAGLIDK
molecule,measurement,setting,value
"CC(C)(C)c1ccc(-c2cc(C(=O)NCC3CCNCC3)sc2-c2ccc(C(C)(C)C)cc2)cc1 [Compound 1, 4,5-bis(4-(tert-Butyl)phenyl)-N-(piperidin-4-ylmethyl)thiophene-2-carboxamide hydrochloride]",inhibition of LSD1 activity at 50 μM,LSD1,did not significantly inhibit
"CC(C)(C)c1ccc(-c2cc(CNCC3CCNCC3)sc2-c2ccc(C(C)(C)C)cc2)cc1 [Compound 12, 1-(4,5-bis(4-(tert-Butyl)phenyl)thiophen-2-yl)-N-(piperidin-4-ylmethyl)methanamine hydrochloride]",inhibition of PCAF activity at 50 μM,PCAF,did not significantly inhibit
same,inhibition of Myst3 activity at 50 μM,Myst3,did not significantly inhibit
same,inhibition of LSD1 activity at 50 μM,LSD1,did not significantly inhibit
same,mode of inhibition against the cofactor Ac-CoA,p300 HAT; Ac-CoA 0.5 - 8 μM (0.07-[…] Km),non-competitive
same,mode of inhibition against the substrate histone,p300 HAT; histone peptide 2 - 100 μM,competitive
same,"cellular acetylation of histone H3K9, H3K18 and H3K27",Kasumi-1 leukemia cells,significantly inhibit
same,EC50,MCF-7,~3 µM
same,"NES, gene set upregulated by estradiol",[1],−9.19
same,"NES, genes suppressed by estradiol",[1],7.41
same,"normalized enrichment score (NES), genes suppressed by p300 knockdown (GSE31873)",[1],−3.32
"NCc1ccc(-c2cc(CNCC3CCNCC3)sc2-c2ccc(CN)cc2)cc1 [Compound 28, ((5-(((Piperidin-4-ylmethyl)amino)methyl)thiophene-2,3-diyl)bis(4,1-phenylene))dimethanamine hydrochloride]",inhibitory activity against p300 HAT (in words),HAT domain of human p300,inactive
same,effect on binding between p300 HAT and histone H4 (in words),p300 HAT and histone H4,not interfered
same,"cellular acetylation of histone H3K9, H3K18 and H3K27",Kasumi-1 leukemia cells,no significant activity
"c1cc(-c2cc(CNCC3CCNCC3)sc2-c2ccoc2)co1 [Compound 30, 1-(4,5-di(Furan-3-yl)thiophen-2-yl)-N-(piperidin-4-ylmethyl)methanamine hydrochloride]",inhibitory activity against p300 HAT (in words),HAT domain of human p300,very low activity
"COc1ccc(-c2cc(CNCC3CCNCC3)sc2-c2ccc(OC)c(OC)c2)cc1OC [Compound 31, 1-(4,5-bis(3,4-Dimethoxyphenyl)thiophen-2-yl)-N-(piperidin-4-ylmethyl)methanamine hydrochloride]",inhibitory activity against p300 HAT (in words),HAT domain of human p300,Lack of inhibition
"c1ccc(-c2cccc(-c3cc(CNCC4CCNCC4)sc3-c3cccc(-c4ccccc4)c3)c2)cc1 [Compound 32, 1-(4,5-di([1,1’-Biphenyl]-3-yl)thiophen-2-yl)-N-(piperidin-4-ylmethyl)methanamine hydrochloride]",inhibitory activity against p300 HAT (in words),HAT domain of human p300,Lack of inhibition
"CC(C)(C)c1ccc(-c2sc(CNCC3CCNCC3)c(Br)c2-c2ccc(C(C)(C)C)cc2)cc1 [Compound 33, 1-(3-Bromo-4,5-bis(4-(tert-butyl)phenyl)thiophen-2-yl)-N-(piperidin-4-ylmethyl)methanamine hydrochloride]",activity reduction as compared to 12,HAT domain of human p300,~ 3 fold
"CC(C)(C)c1ccc(-c2cc(CNCC3CCNCC3)oc2-c2ccc(C(C)(C)C)cc2)cc1 [Compound 34, 1-(4,5-bis(4-(tert-Butyl)phenyl)furan-2-yl)-N-(piperidin-4-ylmethyl)methanamine hydrochloride]",IC50,HAT domain of human p300,4.9 µM
"c1cc(-c2ccc(-c3cc(CNCC4CCNCC4)oc3-c3ccc(-c4ccoc4)cc3)cc2)co1 [Compound 35, 1-(4,5-bis(4-(Furan-3-yl)phenyl)furan-2-yl)-N-(piperidin-4-ylmethyl)methanamine hydrochloride]",IC50,HAT domain of human p300,3 µM
"CC(C)(C)c1ccc(-c2nc(CNCC3CCNCC3)sc2-c2ccc(C(C)(C)C)cc2)cc1 [Compound 37, 1-(4,5-bis(4-(tert-Butyl)phenyl)thiazol-2-yl)-N-(piperidin-4-ylmethyl)methanamine hydrochloride]",activity reduction as compared to 12,HAT domain of human p300,more than 13 fold
"CC(C)(C)c1ccc(-c2csc(CNCC3CCNCC3)n2)cc1 [Compound 38, 1-(4-(4-(tert-Butyl)phenyl)thiazol-2-yl)-N-(piperidin-4-ylmethyl)methanamine hydrochloride]",inhibitory activity against p300 HAT (in words),HAT domain of human p300,Loss of activity
"CC(C)(C)c1ccc(-c2csc(C(=O)NCC3CCNCC3)n2)cc1 [Compound 39, 4-(4-(tert-Butyl)phenyl)-N-(piperidin-4-ylmethyl)thiazole-2-carboxamide hydrochloride]",inhibitory activity against p300 HAT (in words),HAT domain of human p300,Loss of activity
"CNC(=O)Nc1ccc2c(c1)CC[C@@]21OC(=O)N(CC(=O)N(Cc2ccc(F)cc2)[C@@H](C)C(F)(F)F)C1=O [Compound A-485, reference compound]",effect on binding between p300 HAT and histone H4 (in words),p300 HAT and histone H4,did not affect the binding
same,mode of inhibition,p300/CBP HAT,competitive against the enzyme cofactor acetyl coenzyme A (Ac-CoA)
"N-((5,6-bis(4-(Furan-3-yl)phenyl)pyrazin-2-yl)methyl)piperidin-4-amine hydrochloride [Compound 40]",inhibitory activity against p300 HAT (in words),HAT domain of human p300,significantly less active than its thiophene analog 11
